Calls of active or inactive are those of the source. The rule behind the calls is not given here.
Columns and labels:
HL-60 [1] = test: Cytotoxicity against HL60 cells by Propidium iodide exclusion assay; type: functional; settings: Homo sapiens, read-out: ED50 (the source's name)
Procedure, shortened: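 HL-60 cells seeded at 2.5 × 10⁵ cells/mL and treated at a range of concentrations for 24, 48 and 72 h at 37 °C. Viable cells were scored by propidium iodide exclusion on flow cytometry. Viability is given as the ratio of treated to control cells. ED50 derived; three independent experiments, mean ± SD.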

HL-60 (Homo sapiens) = test: Induction of apoptosis in HL-60 cells after 72 hrs
HL-60 [2] = test: Induction of HL60 cell differentiation assessed as nitroblue tetrazolium reduction activity at 26 uM after 72 hrs; type: functional, Homo sapiens; set-up: scale not given: the % may be the effect or the level left
Procedure, shortened: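 Cells treated 72 h (ATRA co-treatment at 1 µM where stated) were suspended in HBSS at 1 × 10⁶ cells/mL. Mixed with an equal volume of HBSS stock containing 1 mg/ml NBT and 5 µg/mL TPA, then held 30 min at 37 °C. Cells with formazan deposits were counted microscopically, at least 200 cells. Three experiments, each in duplicate.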

HT60 = test: Induction of apoptosis in […] cells at 26 uM after 48 hrs; type: functional, cell-based; settings: Homo sapiens
Procedure, shortened: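 HL-60 cells were cultured 72 h or 48 h with compound, with 0.1% (v/v) DMSO as the control. Nuclei were stained with DAPI and examined microscopically (400×) for nuclear shrinkage and chromatin condensation.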

Cc1cc2c(o1)c(-c1ccc(C(=O)O)cc1)nn2Cc1ccccc1
EC50 (HL-60 [1]): > 20 µM

Cc1cc2c(o1)c(-c1ccc(C(=O)O)cc1)nn2-c1ccccc1
EC50 (HL-60 [1]): > 20 µM

OCc1ccc(-c2nn(Cc3ccccc3)c3ccccc23)o1
Activity (HL-60 (Homo sapiens)): inactive
Activity (HL-60 [2]): 3.56%
AD50 (HT60): Active

Cc1cc2c(o1)c(-c1ccc(CO)cc1)nn2-c1ccccc1
EC50 (HL-60 [1]): > 20 µM

— ChEMBL document CHEMBL1146352, “Synthesis of furopyrazole analogs of 1-benzyl-3-(5-hydroxymethyl-2-furyl)indazole (YC-1) as novel anti-leukemia agents” (2007)
